Results from ChEMBL document CHEMBL1124311, “Synthesis and antiallergy activity of 4-(diarylhydroxymethyl)-1-[3-(aryloxy)propyl]piperidines and structurally related compounds” (J Med Chem, 1989).
pIC50: −log10 of the molar value. The source made the active and inactive calls. The rule behind the calls is not given here.

Legend:
[1] = test system: Rattus norvegicus; experiment: Oral antiallergy activity in the passive foot anaphylaxis (PFA) model of rat, at a dose of 10 (mg/kg); not significantly different from negative control group; format: functional, organism-based
[2] = organism: Cavia porcellus; experiment: Oral antiallergy activity in the guinea pig anaphylaxis (GPA) model, at a pretreatment time of 1 h; format: functional; conditions: read-out: PD50
Procedure, shortened: (§1)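 Fasted, sensitized Dunkin-Hartley guinea pigs, randomized into control (N = 8) and test (N = 4) groups, dosed by gavage at 10 mL/kg in 0.5% Tween 80 in water; theophylline 100 mg/kg po as reference. At the stated pretreatment time, each animal was exposed to aerosolized 1% (w/v) egg albumin at 10 L air/min for up to 5 min. Protection meant no collapse within 5 min. PD50 was calculated by Litchfield–Wilcoxon.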

[3] = organism: Cavia porcellus; experiment: Oral antiallergy activity in the guinea pig anaphylaxis (GPA) model of, at a pretreatment time of 6 h; format: functional; conditions: read-out: PD50; procedure, shortened: as §1
[4] = test system: Rattus norvegicus; experiment: Oral antiallergy activity in the passive foot anaphylaxis (PFA) model of rat, at a dose of 10 (mg/kg); Not significantly different from negative control group; format: functional, organism-based
[5] = test system: Rattus norvegicus; experiment: Oral antiallergy activity in the passive foot anaphylaxis (PFA) model of rat, at a dose of 3.16 (mg/kg); - indicates not significantly different from negative control group.; format: functional, organism-based
[6] = test system: Rattus norvegicus; experiment: Oral antiallergy activity in the passive foot anaphylaxis (PFA) model of rat, at a dose of 10 (mg/kg); Activity greater than positive control group; format: functional, organism-based
[7] = test system: Rattus norvegicus; experiment: Oral antiallergy activity in the passive foot anaphylaxis (PFA) model of rat, at a dose of 1.0 (mg/kg);not significantly different from negative control group; format: functional, organism-based
[8] = test system: Rattus norvegicus; experiment: Oral antiallergy activity in the passive foot anaphylaxis (PFA) model of rat, at a dose of 3.16 (mg/kg); Activity between positive and negative control groups; format: functional, organism-based
[9] = organism: Cavia porcellus; experiment: Oal antiallergy activity in the guinea pig anaphylaxis (GPA) model of, at a pretreatment time of 5 h; format: functional; conditions: read-out: PD50; procedure, shortened: as §1
[10] = organism: Cavia porcellus; experiment: Oal antiallergy activity in the guinea pig anaphylaxis (GPA) model, at a pretreatment time of 24 h; format: functional; conditions: read-out: PD50; procedure, shortened: as §1
[11] = molecular target: Histamine H1 receptor (Cavia porcellus, UniProt P31389); experiment: Inhibitory activity against Tritiated [3H]- mepyramine binding to Histamine H1 receptor in guinea pig cerebral cortex; format: tissue-based
Chain of Histamine H1 receptor (P31389 whole entry): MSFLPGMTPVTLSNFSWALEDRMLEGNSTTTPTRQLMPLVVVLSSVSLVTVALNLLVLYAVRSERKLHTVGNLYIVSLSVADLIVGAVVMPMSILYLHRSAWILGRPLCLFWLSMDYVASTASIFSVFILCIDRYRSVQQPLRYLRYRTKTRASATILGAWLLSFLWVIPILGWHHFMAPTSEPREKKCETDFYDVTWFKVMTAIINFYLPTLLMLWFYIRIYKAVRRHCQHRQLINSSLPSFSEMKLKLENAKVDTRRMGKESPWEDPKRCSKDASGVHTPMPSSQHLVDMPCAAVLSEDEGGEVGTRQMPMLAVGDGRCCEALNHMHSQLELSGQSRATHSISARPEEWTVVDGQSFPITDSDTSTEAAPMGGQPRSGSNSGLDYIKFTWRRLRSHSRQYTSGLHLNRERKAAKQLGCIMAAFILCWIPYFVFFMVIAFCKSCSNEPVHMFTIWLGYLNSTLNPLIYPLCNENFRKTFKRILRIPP
Procedure, shortened: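 Guinea pig (Dunkin-Hartley) cerebral cortex homogenised in cold 50 mM Na-K phosphate pH 7.5, washed by repeated 48000g spins, membranes resuspended at 30 mL buffer/g wet tissue. Incubated with 1.5 nM (final) [3H]mepyramine for 20 min at 25 °C. Stopped by cold-buffer washing and GF/B filtration, then scintillation counting. Six concentrations (1e-5 to 1e-10 M) in triplicate. IC50 from regression of logit % control binding vs log concentration.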

[12] = test system: Rattus norvegicus; experiment: Oral antiallergy activity in the passive foot anaphylaxis (PFA) model of rat, at a dose of 10 (mg/kg); Activity equal to positive control group; format: functional, organism-based
[13] = organism: Rattus norvegicus; experiment: Oral antiallergy activity in the passive foot anaphylaxis (PFA) model of rat, at a dose of 3.16; Activity equal to positive control group; format: functional, organism-based
[14] = test system: Rattus norvegicus; experiment: Oral antiallergy activity in the passive foot anaphylaxis (PFA) model of rat, at a dose of 1.0 (mg/kg); not significantly different from negative control group; format: functional, organism-based

SMILES: CC(C)(C)c1ccc(C(O)CCCN2CCC(C(O)(c3ccccc3)c3ccccc3)CC2)cc1 (centres undefined) [TERFENADINE]
- PFA [1]: inactive
- ED50 [2]: 1 mg/kg
- ED50 [3]: 3.2 mg/kg

SMILES: COc1cc(C(C)=O)ccc1OCCCN1CCC(C(O)c2ccccc2)CC1 (centres undefined)
- PFA [4]: Not significantly different from negative control group

SMILES: OC(c1ccc(F)cc1)(c1ccc(F)cc1)C1CCN(CCCCc2ccccc2)CC1
- PFA [5]: Not significantly different from negative control group

SMILES: CS(=O)(=O)Nc1ccc(OCCCN2CCC(C(O)(c3ccc(F)cc3)c3ccc(F)cc3)CC2)cc1
- PFA [6]: Activity between positive and negative control groups
- PFA [7]: Activity between positive and negative control groups
- PFA [8]: Activity between positive and negative control groups

SMILES: O=c1[nH]c2ccccc2n1CCCN1CCN(C(c2ccccc2)c2ccccc2)CC1 [OXATOMIDE]
- ED50 [9]: 1 mg/kg
- ED50 [10]: 10 mg/kg
- pIC50 [11]: 8.05

SMILES: Cc1ccc(OCCCN2CCC(C(O)(c3ccc(F)cc3)c3ccc(F)cc3)CC2)cc1
- PFA [12]: Activity equal to positive control group
- PFA [13]: Activity equal to positive control group
- PFA [14]: Activity equal to positive control group
